Screens (PubChem)
AI-2 QS mod: modulates the Vibrio harveyi AI-2 quorum sensing system; Vibrio harveyi JMH597 AI-2 luminescence/OD600 ratio, 9 h; active compounds read low; strain lacks LuxN and CqsS sensors; 0 = neutral-control median; activity change, % at 7.5 µM; 0.4% of 300,000 active; in the data active means activity change below about -75%, passing the limit was not always enough;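 further: luminescence divided by OD600 gain over 9 h not by final OD600 alone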
HIF act: HIF pathway transcriptional activation; U2OS HRE-luciferase reporter, luminescence; normalized: DMSO 0%, desferrioxamine 100%; activation, % at 7.5 µM (by protocol); 0.32% of 300,000 active; AID 1910;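 active means mean activation of at least 10% of the iron chelator positive control signal, with at least half of replicates also reaching 10%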
T cruzi repl: T. cruzi replication inhibition. inhibition, % (test concentration not listed). 1.4% of 300,000 active. T. cruzi beta-gal in NIH3T3, luminescence, 90 h;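 active means mean inhibition across valid replicates above about 55%, limit read from the data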;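 further: signal also drops with host cell toxicity which is not excluded here; 0% = plate median of DMSO wells and 100% = zero luminescence signal; higher percent means less beta-gal luminescence so fewer parasites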
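Material: NIH/3T3 host cells with β-galactosidase reporter T. cruzi; Input: 5,000 host fibroblasts per well; Medium: DMEM, 2% fetal bovine serum; Compound: 50 nL DMSO compound solution per well; Schedule: 3 h host attachment, then at least 90 h co-culture; Detection: luminescent β-galactosidase signal after 60 min lysis.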
ARNT TACC3 PPI: disruptors of human ARNT/TACC3 interaction; AlphaScreen His-ARNT PAS-B/GST-TACC3 binding, luminescence; TACC3 fragment carries E629A point mutation; inhibition, % at 9.99 µM; 0.66% of 390,000 active;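 active means mean inhibition of replicates at least 50% and at least half of replicates each reaching 50%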;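 further: 0% = complete ARNT plus TACC3 wells and 100% = ARNT alone without TACC3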
The depositor's hits bear a star; ? = inconclusive; . = not tested or not shown; + = active, no number; ! = not confirmed by another sample. Rows were chosen to be rich in hits. Some 2% of all compounds tested hit in one or more screens of this group.

SMILES	AI-2 QS mod	HIF act	T cruzi repl	ARNT TACC3 PPI
O=C(CC(F)(F)F)N1C[C@H]2[C@@H](c3ccccc31)[C@@H](CO)N2C(=O)Cc1cccnc1	.	.	.	-3
CC(C)n1cc(CN2CCCC(CNS(=O)(=O)c3cccc4cccnc34)C2)cn1 (stereo not given)	-1	0	64*	-1
O=C(CC12CC3CC(CC(C3)C1)C2)NC(=S)NCc1ccco1	34	-2	56*	-7
COc1cc(CN2CCCC(CO)(Cc3cccc(Cl)c3)C2)cc(OC)c1O (stereo not given)	12	1	15	5
O=C(Nc1cc(Cl)ccc1-n1cncn1)c1ccc([N+](=O)[O-])s1	?	0	69*	0
O=C(CCC1CCCN(Cc2ccncc2)C1)NCc1ccc(F)c(F)c1 (stereo not given)	10	0	56*	5
CO[C@H]1CN(C)C(=O)c2ccc(NS(=O)(=O)c3cn(C)cn3)cc2OC[C@H](C)N(Cc2cccc(F)c2)C[C@H]1C	.	.	.	17
O=C(OCc1ccc(Br)cc1)c1ccncc1	-2	0	-8	.
CC(=O)/C(=N\Nc1ccccc1)Sc1cccc2cccnc12	8	0	-1	2
Cc1cc(C(=O)Nc2cccc3c2O[C@@H](CN(C)S(=O)(=O)c2ccc(F)cc2)[C@H](C)CN([C@@H](C)CO)C3=O)n(C)n1	.	.	.	-8
CCCN1[C@H](C(=O)N(C)C)[C@@H](CO)[C@@H]2Cn3c(ccc(-c4cccc(F)c4)c3=O)[C@@H]21	.	.	.	-8
Cc1ccc(-c2cn(-c3ccccc3)c3[n+]2CCCS3)cc1	26	0	44	-4
COc1ccc(C(=O)C2CCCN(Cc3c(C)[nH]c4ccccc34)C2)c(OC)c1 (stereo not given)	3	-1	62*	.
OCC1(Cc2cccc(Cl)c2)CCCN(Cc2ccc(F)c(F)c2)C1 (stereo not given)	22	-5	23	-15
O=C(OC(c1ccccc1)c1nccc2ccccc12)c1cc([N+](=O)[O-])cc([N+](=O)[O-])c1 (stereo not given)	49	-11	58*	9
Cc1c(C(=O)N2CCC(Cc3ccccc3)CC2)sc2ncnc(N3CCC(C)CC3)c12	16	0	72*	-3
COc1ccc(CCNC(=O)CSc2nnc3ccc(-c4ccccn4)nn23)cc1OC	14	0	0	2
Cc1sc(NC(=O)c2ccco2)c(CN2CCC(C)CC2)c1C	8	51*	21	-3
COCCNC(=O)C[C@@H]1C[C@H]2c3cc(NS(=O)(=O)c4ccccc4)ccc3O[C@H]2[C@H](CO)O1	.	.	.	3
O=C(N/N=C/c1c(O)n(Cc2ccco2)c(=O)[nH]c1=O)c1ccccc1	12	1	-5	62*
COCC(=O)Nc1ccc2c(c1)C(=O)N(C)[C@H]1CC[C@@H](CC(=O)NCC3CCCCC3)O[C@@H]1CO2	.	.	.	-11
C/C(Cn1cnc([N+](=O)[O-])n1)=N\NC(=O)c1cccc(F)c1	22	3	63*	2
CCCNC(=O)C[C@@H]1CC[C@H]2[C@@H](COC[C@H](O)CN2Cc2ccncc2)O1	.	.	.	10
CN1CCN(C(=O)c2cc3c(c(-c4cccc(-c5cccc(C(=O)N(C)C)c5)c4)n2)[C@@H](CCO)N([S@](=O)C(C)(C)C)C3)CC1	.	.	.	-7
Cc1ccc(NC(=O)c2c(C(F)(F)F)nn(C)c2SCc2ccc(Cl)cc2)cc1C	12	0	65*	-4
SMILES	AI-2 QS mod	HIF act	T cruzi repl	ARNT TACC3 PPI
Cc1ccc(S(=O)(=O)N(C)C[C@H]2Oc3ccc(NC(=O)C4CCCCC4)cc3C(=O)N([C@@H](C)CO)C[C@@H]2C)cc1	.	.	.	18
O=C(Nc1cccc(F)c1)N[C@H]1CC[C@@H](CCn2cc(Cc3ccccc3)nn2)O[C@H]1CO	.	.	.	-19
CCOC(=O)/C(=N\Nc1ccccc1)c1csc(Nc2ccc(C)cc2)n1	17	0	60*	0
O=[N+]([O-])c1nn(-c2ccccc2)n(O)c1=NC1CCN(Cc2ccccc2)CC1	35	1	77*	8
C[C@H]1CN([C@@H](C)CO)C(=O)c2cc(C#Cc3ccccn3)cnc2O[C@H]1CN(C)C(=O)c1ccccn1	.	.	.	-2
COc1ccc(S(=O)(=O)N[C@H]2CC[C@H](CCNC(=O)Cc3ccccn3)O[C@@H]2CO)cc1	.	.	.	-1
Cc1c(N/N=C(\C#N)C(=O)c2ccc(Cl)cc2)c(=O)n(-c2ccccc2)n1C	65	0	-5	60*
CC1CCCN(C(=O)C(=O)c2cn(CC(=O)N3CCCCCC3)c3ccccc23)C1 (stereo not given)	25	0	62*	-14
COc1ccccc1-c1nnc2n1N=C(c1ccc(O)c(O)c1)CS2	14	1	-34	20
Cc1onc(-c2c(Cl)cccc2Cl)c1C(=O)N=C(N)N1CCCC1	15	28*	-5	-6
CCCC#Cc1ccc([C@H]2[C@@H](C#N)N(S(=O)(=O)c3cccc(F)c3)[C@@H]2CO)cc1	.	.	.	15
COc1ccccc1C(=O)C1CCCN(Cc2cn[nH]c2C2CCCCC2)C1 (stereo not given)	2	0	62*	.
Cc1ccc(C)c(NC(=O)CCC(=O)N/N=C/c2cc([N+](=O)[O-])ccc2O)c1	404	0	-23	49*
C[C@@H]1CN([C@@H](C)CO)C(=O)c2cc(NS(=O)(=O)c3ccccc3)ccc2O[C@@H](C)CCCCO[C@H]1CN(C)C(=O)CCC(F)(F)F	.	.	.	0
CCCCCCCCn1c(N2CCN(c3cccc(Cl)c3)CC2)nc2c1c(=O)[nH]c(=O)n2C	19	0	55*	-3
COCC(=O)N(C)C[C@H]1Oc2cc(C#Cc3cccnc3)ccc2S(=O)(=O)N([C@H](C)CO)C[C@H]1C	.	.	.	+!
Cc1ccc(S(=O)(=O)N(C)c2ccc(N)cc2)cc1	23	0	-2	0
CN(C)S(=O)(=O)c1ccc(Cl)c(C(=O)Nc2nc3ccccc3[nH]2)c1	5	0	-8	14
C[C@@H]1CCCCO[C@@H](CN(C)C(=O)Nc2ccc(F)cc2)[C@@H](C)CN([C@H](C)CO)C(=O)c2cc(NS(=O)(=O)c3cccs3)ccc2O1	.	.	.	-29
Oc1ccc(-c2nccc(-c3ccc(Cl)cc3Cl)n2)cc1	5	0	79*	-2
O=C(CCCn1cnc([N+](=O)[O-])n1)Nc1ccc(F)c(Cl)c1	28	0	60*	-3
O=C(O)c1ccc(N/N=C/c2ccc(F)c(F)c2)cc1	-94*	0	-7	5
c1ccc(-c2ccc(C(c3ccccc3)n3ccnc3)cc2)cc1 (stereo not given)	45	0	33	-2
N=c1c2c(-c3ccccc3)c(-c3ccccc3)n(Cc3ccccc3)c2ncn1CCO	22	-2	57*	12
OC(COc1ccc(OCc2ccccc2)cc1)CN1CCCCC1 (stereo not given)	13	2	56*	1
Cc1cc(=O)oc2c1c(C)nn2-c1nn[nH]n1	8	-1	-5	64*
COc1ccc(N(CC(=O)NCCC2=CCCCC2)S(=O)(=O)c2ccc(C)cc2)cc1OC	22	-1	46	-3
COc1cccc(CNC(=O)C[C@@H]2CC[C@@H](NC(=O)C3CCOCC3)[C@@H](CO)O2)c1	.	.	.	-7
